One assay deals with MGC-803. The assay can be described thus: Cytotoxicity against human MGC803 cells after 48 hrs by MTT assay. The format is functional, cell-based. Particulars: MGC-803, 48 h. The procedure, abridged:
(§1)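 MTT colorimetric assay. Shikonin and 5-fluorouracil served as reference agents. IC₅₀ obtained by linear regression of each compound's concentration–response curve.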
(In general: Formazan colour is commonly taken as a measure of viable cells.)

A short description of assay [1]: Cytotoxicity against human HSF cells after 48 hrs by MTT assay. The format is cell-based. In outline: as §1
In the next assay the test system is HCT-15. The assay can be described thus: Cytotoxicity against human HCT15 cells after 48 hrs by MTT assay. The format is functional, cell-based. As to conditions: HCT-15, 48 h. The procedure, abridged:
as §1

A further assay relates to Bel-7402. Put plainly: Cytotoxicity against human Bel7402 cells after 48 hrs by MTT assay. The format is functional, cell-based. Particulars: Bel-7402, 48 h. The procedure, abridged:
as §1

Another assay concerns MCF7. The assay can be described thus: Cytotoxicity against human MCF7 cells after 48 hrs by MTT assay. As to conditions: MCF7, 48 h. The format is functional, cell-based. In outline: as §1

pIC50: −log10 of the molar value. A value given as a limit tells only on which side of the number the result lay.

Broadly, the pIC50 is −log10 of the IC50, conventionally taken in molar units. A higher pIC50 goes with a low IC50.

As for `CCCCCCCSC(CC=C(C)C)c1cc(OC)c2c(c1OC)/C(=N/O)C=C/C2=N\O` (stereo not given), the pIC50 in the assay with MGC-803 is 5.26; in assay [1] it was below 4.30; in the assay with HCT-15, 5.71; with Bel-7402 it was 5.09; in the assay on MCF7, 4.51.

For `COc1cc(C(CC=C(C)C)SC(=O)c2ccncc2)c(OC)c2c1/C(=N/O)C=C/C2=N\O` (stereo not given), the pIC50 in the assay with MGC-803 was 4.71; in assay [1], below 4.30; with HCT-15 it was 5.14; in the assay on Bel-7402, 4.57; with MCF7, below 4.30.

On to `COc1cc(C(CC=C(C)C)SC(=O)c2cccs2)c(OC)c2c1/C(=N/O)C=C/C2=N\O` (stereo not given), for which the pIC50 with MGC-803 was 5.56; in assay [1], below 4.30; in the assay on HCT-15, 5.87; with Bel-7402 it was 5.52; in the assay with MCF7, 4.62.

Consider `CCCCSC(CC=C(C)C)c1cc(OC)c2c(c1OC)/C(=N/O)C=C/C2=N\O` (stereo not given), for which the pIC50 in the assay on MGC-803 is 5.03; in assay [1], below 4.30; in the assay with HCT-15, 5.36; in the assay on Bel-7402, 4.90; with MCF7, 4.44.

Consider `COc1cc(C(CC=C(C)C)SC/C=C(\C)CC/C=C(\C)CCC=C(C)C)c(OC)c2c1/C(=N/O)C=C/C2=N\O` (stereo not given), for which the pIC50 in the assay with MGC-803 was 5.00; in assay [1], below 4.30; in the assay with HCT-15, 5.22; in the assay with Bel-7402 it was 4.83; in the assay on MCF7, 4.43.

As for `COc1cc(C(CC=C(C)C)SC(=O)c2ccccc2Cl)c(OC)c2c1/C(=N/O)C=C/C2=N\O` (stereo not given), the negative logarithm of the IC50 (pIC50) in the assay with MGC-803 is 5.77; in assay [1], below 4.30; in the assay on HCT-15 it was 6.28; with Bel-7402, 6.06; with MCF7 it was 4.72.

In the case of `CCCCCCCCSC(CC=C(C)C)c1cc(OC)c2c(c1OC)/C(=N/O)C=C/C2=N\O` (stereo not given), the pIC50 with MGC-803 was 5.64; in assay [1], below 4.30; in the assay with HCT-15, 5.90; in the assay with Bel-7402, 5.20; with MCF7, 4.59.

Take `COc1cc(C(CC=C(C)C)SC(=O)c2ccc(C)cc2)c(OC)c2c1/C(=N/O)C=C/C2=N\O` (stereo not given): the pIC50 with MGC-803 was 6.04; in assay [1], below 4.30; with HCT-15, 6.33; in the assay on Bel-7402, 6.14; in the assay on MCF7, 4.80.

`COc1cc(C(CC=C(C)C)SC(=O)CC(C)C)c(OC)c2c1/C(=N/O)C=C/C2=N\O` (stereo not given): the pIC50 was 5.83 with MGC-803; below 4.30 in assay [1]; 6.23 in the assay with HCT-15; 5.78 in the assay on Bel-7402; 4.79 in the assay on MCF7.

For the molecule `CCCCCCCCCCCCSC(CC=C(C)C)c1cc(OC)c2c(c1OC)/C(=N/O)C=C/C2=N\O` (stereo not given), the pIC50 with MGC-803 was 4.50; in assay [1] it was below 4.30; with HCT-15 it was 4.83; in the assay on Bel-7402, 4.46; in the assay with MCF7, below 4.30.

Take `COc1ccc(C(=O)S[C@@H](CC=C(C)C)c2cc(OC)c3c(c2OC)/C(=N/O)C=C/C3=N\O)cc1OC`: the pIC50 with MGC-803 was 5.95; in assay [1], below 4.30; in the assay with HCT-15, 6.42; in the assay on Bel-7402, 6.07; in the assay on MCF7 it was 4.82.

Turning to `CCCCCCCCCCSC(CC=C(C)C)c1cc(OC)c2c(c1OC)/C(=N/O)C=C/C2=N\O` (stereo not given), the pIC50 was 4.72 with MGC-803; below 4.30 in assay [1]; 5.13 with HCT-15; 4.60 with Bel-7402; 4.32 with MCF7.

As to `CCSC(CC=C(C)C)c1cc(OC)c2c(c1OC)/C(=N/O)C=C/C2=N\O` (stereo not given), the pIC50 with MGC-803 is 4.90; in assay [1] it was below 4.30; in the assay on HCT-15 it was 5.15; in the assay with Bel-7402 it was 4.70; with MCF7, 4.35.

As to `COc1cc(C(CC=C(C)C)SC(=O)c2ccc([N+](=O)[O-])cc2)c(OC)c2c1/C(=N/O)C=C/C2=N\O` (stereo not given), the pIC50 was 5.03 in the assay on MGC-803; below 4.30 in assay [1]; 5.29 in the assay with HCT-15; 4.90 in the assay with Bel-7402; 4.35 in the assay with MCF7.

With `CCCCCCCCCSC(CC=C(C)C)c1cc(OC)c2c(c1OC)/C(=N/O)C=C/C2=N\O` (stereo not given), the pIC50 in the assay with MGC-803 was 5.01; in assay [1], below 4.30; with HCT-15, 5.39; with Bel-7402, 4.86; with MCF7, 4.42.

On to `COc1cc(C(CC=C(C)C)SC(=O)c2ccc(C(F)(F)F)cc2)c(OC)c2c1/C(=N/O)C=C/C2=N\O` (stereo not given), for which the pIC50 with MGC-803 was 5.22; in assay [1], below 4.30; in the assay on HCT-15, 5.56; with Bel-7402, 5.15; in the assay with MCF7, 4.52.

As for `COc1cc(C(CC=C(C)C)SC(=O)c2cccnc2)c(OC)c2c1/C(=N/O)C=C/C2=N\O` (stereo not given), the pIC50 is 5.12 in the assay on MGC-803; below 4.30 in assay [1]; 5.46 in the assay on HCT-15; 4.99 with Bel-7402; 4.43 with MCF7.

Consider `COc1cc(C(CC=C(C)C)SC(=O)c2cccc(F)c2)c(OC)c2c1/C(=N/O)C=C/C2=N\O` (stereo not given), for which the pIC50 in the assay on MGC-803 was 5.19; in assay [1], below 4.30; in the assay on HCT-15, 5.57; in the assay with Bel-7402 it was 5.05; in the assay with MCF7, 4.41.

Consider `COc1cc([C@@H](CC=C(C)C)SC(=O)c2ccccc2)c(OC)c2c1/C(=N/O)C=C/C2=N\O`, for which the pIC50 was 5.57 in the assay on MGC-803; below 4.30 in assay [1]; 5.97 with HCT-15; 5.53 with Bel-7402; 4.59 in the assay with MCF7.

As to `COc1cc(C(CC=C(C)C)SC(=O)c2ccc(NC(=O)OC(C)(C)C)cc2)c(OC)c2c1/C(=N/O)C=C/C2=N\O` (stereo not given), the pIC50 in the assay on MGC-803 was 5.18; in assay [1], below 4.30; with HCT-15, 5.47; in the assay with Bel-7402 it was 5.04; in the assay with MCF7 it was 4.49.

Turning to `COc1cc(C(CC=C(C)C)SC(=O)C=C(C)C)c(OC)c2c1/C(=N/O)C=C/C2=N\O` (stereo not given), the pIC50 in the assay with MGC-803 was 5.40; in assay [1] it was below 4.30; in the assay on HCT-15, 5.81; in the assay with Bel-7402, 5.34; with MCF7, 4.52.

Consider `COc1cc(C(CC=C(C)C)SCC=C(C)C)c(OC)c2c1/C(=N/O)C=C/C2=N\O` (stereo not given), for which the pIC50 with MGC-803 is 5.15; in assay [1], below 4.30; in the assay with HCT-15, 5.42; in the assay with Bel-7402, 4.90; in the assay with MCF7, 4.47.

As to `COc1cc(C(CC=C(C)C)SC(=O)c2ccccc2F)c(OC)c2c1/C(=N/O)C=C/C2=N\O` (stereo not given), the pIC50 with MGC-803 was 5.82; in assay [1], below 4.30; in the assay on HCT-15, 6.21; in the assay on Bel-7402 it was 5.87; with MCF7 it was 4.64.

In the case of `COc1cc(C(CC=C(C)C)SC(=O)c2ccc(N)cc2)c(OC)c2c1/C(=N/O)C=C/C2=N\O` (stereo not given), the pIC50 was 5.61 in the assay with MGC-803; below 4.30 in assay [1]; 5.77 in the assay on HCT-15; 5.90 with Bel-7402; 4.71 in the assay with MCF7.

`COc1cc([C@H](CC=C(C)C)SCCC(C)C)c(OC)c2c1/C(=N/O)C=C/C2=N\O`: the pIC50 is 5.51 with MGC-803; below 4.30 in assay [1]; 6.04 in the assay with HCT-15; 5.31 with Bel-7402; 4.58 in the assay with MCF7.

Consider `CCCCCCSC(CC=C(C)C)c1cc(OC)c2c(c1OC)/C(=N/O)C=C/C2=N\O` (stereo not given), for which the pIC50 in the assay on MGC-803 was 5.17; in assay [1] it was below 4.30; with HCT-15, 5.46; in the assay with Bel-7402, 4.93; with MCF7 it was 4.46.

For `COc1cccc(C(=O)SC(CC=C(C)C)c2cc(OC)c3c(c2OC)/C(=N/O)C=C/C3=N\O)c1` (stereo not given), the pIC50 in the assay with MGC-803 is 5.37; in assay [1] it was below 4.30; in the assay on HCT-15 it was 5.78; in the assay on Bel-7402, 5.26; in the assay on MCF7 it was 4.45.

For the molecule `COc1cc(C(=O)S[C@H](CC=C(C)C)c2cc(OC)c3c(c2OC)/C(=N/O)C=C/C3=N\O)cc(OC)c1OC`, the pIC50 is 5.93 in the assay on MGC-803; below 4.30 in assay [1]; 6.24 with HCT-15; 6.01 in the assay on Bel-7402; 4.89 in the assay on MCF7.

Consider `COc1cc(C(CC=C(C)C)SC(=O)c2ccc(F)cc2)c(OC)c2c1/C(=N/O)C=C/C2=N\O` (stereo not given), for which the pIC50 is 5.89 in the assay on MGC-803; below 4.30 in assay [1]; 6.15 in the assay on HCT-15; 6.05 in the assay with Bel-7402; 4.69 in the assay with MCF7.

Consider `COc1cc(C(CC=C(C)C)SC(=O)c2ccco2)c(OC)c2c1/C(=N/O)C=C/C2=N\O` (stereo not given), for which the pIC50 was 5.30 in the assay with MGC-803; below 4.30 in assay [1]; 5.70 in the assay with HCT-15; 5.14 with Bel-7402; 4.55 in the assay with MCF7.

With `COc1cc([C@H](CC=C(C)C)SC(=O)c2ccccc2)c(OC)c2c1/C(=N/O)C=C/C2=N\O`, the pIC50 in the assay with MGC-803 is 5.90; in assay [1], below 4.30; in the assay with HCT-15, 6.23; with Bel-7402, 5.83; in the assay with MCF7 it was 4.74.

`COc1cc(C(CC=C(C)C)SC(=O)c2ccc(Cl)cc2)c(OC)c2c1/C(=N/O)C=C/C2=N\O` (stereo not given): the pIC50 was 5.84 in the assay with MGC-803; below 4.30 in assay [1]; 6.09 in the assay on HCT-15; 5.94 in the assay with Bel-7402; 4.69 in the assay with MCF7.

In the case of `COc1ccc(C(=O)S[C@H](CC=C(C)C)c2cc(OC)c3c(c2OC)/C(=N/O)C=C/C3=N\O)cc1OC`, the pIC50 with MGC-803 is 5.80; in assay [1] it was below 4.30; with HCT-15, 6.08; in the assay on Bel-7402 it was 5.94; with MCF7, 4.71.

In the case of `COc1cc(C(CC=C(C)C)SC(=O)c2cccc(Cl)c2)c(OC)c2c1/C(=N/O)C=C/C2=N\O` (stereo not given), the pIC50 in the assay with MGC-803 is 5.06; in assay [1], below 4.30; in the assay with HCT-15 it was 5.58; in the assay on Bel-7402, 4.92; in the assay on MCF7, 4.37.

With `CCC(=O)SC(CC=C(C)C)c1cc(OC)c2c(c1OC)/C(=N/O)C=C/C2=N\O` (stereo not given), the negative logarithm of the IC50 (pIC50) with MGC-803 was 5.51; in assay [1] it was below 4.30; with HCT-15, 5.87; in the assay with Bel-7402, 5.56; in the assay on MCF7 it was 4.58.

The values are drawn from ChEMBL document CHEMBL4138201, “Synthesis and biological evaluation of sulfur-containing shikonin oxime derivatives as potential antineoplastic agents” (Eur J Med Chem, 2018).
